Experimental data from ChEMBL document CHEMBL1177760, “Antioxidative activities of histidine containing caffeic acid-dipeptides” (Bioorg Med Chem Lett, 2010).

Legend:
[1] = test system: Radical scavenging activity; assay: Antioxidant activity assessed as DPPH free radical scavenging activity at 25 uM after 20 mins relative to control; type: functional
Method in brief: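 DPPH radical scavenging run in methanol and in acetate-buffered (pH 5.5) methanol; antioxidant:DPPH molar ratio 0.25; triplicate, repeated five times; mean ± standard error.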

[2] = Antioxidant activity against lipid peroxidation at 90 uM after 10 hrs by ferric thiocyanate method relative to control; type: functional
Method in brief: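 Linoleic acid (>99%) emulsified with Tween 20, biphasic autoxidation system; each antioxidant at 90 µM final, held at 50 °C in the dark; lipid peroxidation read by ferric thiocyanate absorbance at 10 h, expressed as percent inhibition (%Pi) against untreated control; triplicate, mean ± standard error.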

[3] = biological target: Xanthine dehydrogenase/oxidase (Homo sapiens, UniProt P47989); assay: Inhibition of xanthine oxidase after 15 mins; details: 0.25 h
Method in brief: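 Xanthine oxidase inhibition with test agent at 0.1 mM; triplicate, mean ± standard error.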

Chain of Xanthine dehydrogenase/oxidase (P47989 whole entry): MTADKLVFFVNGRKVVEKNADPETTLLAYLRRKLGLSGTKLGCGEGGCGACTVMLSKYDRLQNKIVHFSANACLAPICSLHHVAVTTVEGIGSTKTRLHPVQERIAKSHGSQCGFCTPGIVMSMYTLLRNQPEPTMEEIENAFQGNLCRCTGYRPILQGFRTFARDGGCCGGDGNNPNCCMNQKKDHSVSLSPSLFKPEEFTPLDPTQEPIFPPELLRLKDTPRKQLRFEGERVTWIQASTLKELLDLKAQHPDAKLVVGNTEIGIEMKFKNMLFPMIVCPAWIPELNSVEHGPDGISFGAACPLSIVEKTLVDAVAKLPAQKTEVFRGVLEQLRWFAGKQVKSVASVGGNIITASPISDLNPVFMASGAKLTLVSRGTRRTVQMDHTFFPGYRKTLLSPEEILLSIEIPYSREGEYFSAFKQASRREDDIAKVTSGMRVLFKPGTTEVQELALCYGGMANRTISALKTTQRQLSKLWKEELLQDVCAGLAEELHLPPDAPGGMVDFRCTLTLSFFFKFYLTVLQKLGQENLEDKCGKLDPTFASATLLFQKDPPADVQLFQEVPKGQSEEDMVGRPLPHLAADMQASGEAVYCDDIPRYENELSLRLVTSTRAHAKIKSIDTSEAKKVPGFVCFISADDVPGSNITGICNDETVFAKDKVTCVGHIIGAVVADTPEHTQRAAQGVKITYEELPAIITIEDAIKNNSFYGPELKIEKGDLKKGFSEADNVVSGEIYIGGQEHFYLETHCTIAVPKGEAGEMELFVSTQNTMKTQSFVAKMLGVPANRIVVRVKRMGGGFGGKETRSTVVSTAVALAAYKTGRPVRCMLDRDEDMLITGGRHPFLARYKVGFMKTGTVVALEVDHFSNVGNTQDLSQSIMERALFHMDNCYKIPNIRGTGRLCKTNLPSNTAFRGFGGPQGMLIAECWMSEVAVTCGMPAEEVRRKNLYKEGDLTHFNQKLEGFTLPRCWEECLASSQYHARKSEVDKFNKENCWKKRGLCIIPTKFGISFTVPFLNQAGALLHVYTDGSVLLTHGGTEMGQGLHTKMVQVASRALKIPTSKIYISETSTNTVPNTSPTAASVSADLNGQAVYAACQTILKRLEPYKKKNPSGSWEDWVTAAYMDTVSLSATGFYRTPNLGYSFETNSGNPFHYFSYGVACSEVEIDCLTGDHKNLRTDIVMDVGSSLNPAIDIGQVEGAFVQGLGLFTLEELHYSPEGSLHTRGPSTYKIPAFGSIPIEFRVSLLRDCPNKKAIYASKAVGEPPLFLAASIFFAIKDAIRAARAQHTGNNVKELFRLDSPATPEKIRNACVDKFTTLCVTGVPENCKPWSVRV

With `NC(=O)[C@H](CC(=O)O)NC(=O)[C@H](Cc1cnc[nH]1)NC(=O)/C=C/c1ccc(O)c(O)c1` the Activity [1] was 49% and the Activity [2] was 73%.

In the case of `C[C@H](NC(=O)[C@H](Cc1cnc[nH]1)NC(=O)/C=C/c1ccc(O)c(O)c1)C(N)=O`, the Activity [2] is reported as 66%.

`NC(=O)[C@H](Cc1cnc[nH]1)NC(=O)CCNC(=O)/C=C/c1ccc(O)c(O)c1` showed an Activity [1] of 70% and an Activity [2] of 64%.

`NC(=O)[C@H](CS)NC(=O)[C@H](Cc1cnc[nH]1)NC(=O)/C=C/c1ccc(O)c(O)c1` showed an Activity [2] of 79%.

For `NC(=O)[C@H](CO)NC(=O)[C@H](Cc1cnc[nH]1)NC(=O)/C=C/c1ccc(O)c(O)c1`, the Activity [2] was 71%.

`NC(=O)[C@H](Cc1cnc[nH]1)NC(=O)[C@H](Cc1ccccc1)NC(=O)/C=C/c1ccc(O)c(O)c1` showed an Activity [1] of 59% and an Activity [2] of 80%.

Compound `NCCCC[C@H](NC(=O)[C@H](Cc1cnc[nH]1)NC(=O)/C=C/c1ccc(O)c(O)c1)C(N)=O` has an Activity [1] of 54% and an Activity [2] of 76%.

Compound `NC(=O)[C@@H]1CCCN1C(=O)[C@H](Cc1cnc[nH]1)NC(=O)/C=C/c1ccc(O)c(O)c1` has an Activity [2] of 61%.

For `C[C@H](NC(=O)/C=C/c1ccc(O)c(O)c1)C(=O)N[C@@H](Cc1cnc[nH]1)C(N)=O`, the Activity [2] was 84%.

For `NC(=O)[C@H](Cc1cnc[nH]1)NC(=O)[C@H](CO)NC(=O)/C=C/c1ccc(O)c(O)c1`, the Activity [2] was 83%.

Compound `NC(=O)[C@H](Cc1cnc[nH]1)NC(=O)[C@H](CS)NC(=O)/C=C/c1ccc(O)c(O)c1` has an Activity [2] of 84%.

Work on `NC(=O)[C@H](Cc1ccccc1)NC(=O)/C=C/c1ccc(O)c(O)c1` yielded an Activity [1] of 51% and an Activity [2] of 73%.

In the case of `NC(=O)[C@H](Cc1ccccc1)NC(=O)[C@H](Cc1cnc[nH]1)NC(=O)/C=C/c1ccc(O)c(O)c1`, the Activity [2] is reported as 72%.

`NC(=O)CCNC(=O)[C@H](Cc1cnc[nH]1)NC(=O)/C=C/c1ccc(O)c(O)c1` gave an Activity [2] of 71%.

Work on `O=C(O)/C=C/c1ccc(O)c(O)c1` yielded an Activity [1] of 47%.

`NCCCC[C@H](NC(=O)/C=C/c1ccc(O)c(O)c1)C(=O)N[C@@H](Cc1cnc[nH]1)C(N)=O` showed an Activity [1] of 65% and an Activity [2] of 84%.

In the case of `NC(=O)[C@H](Cc1cnc[nH]1)NC(=O)[C@@H]1CCCN1C(=O)/C=C/c1ccc(O)c(O)c1`, the Activity [1] is reported as 71%, the “inhibition (INH)” value [3] is reported as 52% and the Activity [2] is reported as 87%.

For `NC(=O)[C@H](Cc1cnc[nH]1)NC(=O)[C@H](Cc1cnc[nH]1)NC(=O)/C=C/c1ccc(O)c(O)c1`, the Activity [2] was 80%.

In the case of `NC(=O)[C@H](Cc1cnc[nH]1)NC(=O)[C@H](CC(=O)O)NC(=O)/C=C/c1ccc(O)c(O)c1`, the Activity [1] is reported as 52% and the Activity [2] is reported as 82%.

Work on `COc1ccc(O)c(C(C)(C)C)c1.COc1ccc(O)cc1C(C)(C)C` yielded an Activity [1] of 62% and an Activity [2] of 86%.
